Experimental findings from ChEMBL document CHEMBL1138950, “Benzimidazole derivatives bearing substituted biphenyls as hepatitis C virus NS5B RNA-dependent RNA polymerase inhibitors: structure-activity relationship studies and identification of a potent and highly selective inhibitor JTK-109” (J Med Chem, 2006) are described below.

pEC50, pIC50: −log10 of the molar value.

The nature of data set [1]: Therapeutic index, CC50 for viability of Huh5-2 cells/EC50 for inhibition of HCV subgenomic RNA replication. The class given is cell-based, Huh-5-2. To be noted: human, read-out: Ratio CC50/EC50.
Data set [2] deals with Hepatitis C virus. Nature of the data set: Inhibition of HCV subgenomic RNA replication in Huh5-2 cells after 48 hrs by replicon assay. The class given is functional, organism-based, Hepacivirus hominis. To be noted: Huh-5-2, 48 h. A digest of the protocol:
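Huh-5-2 cells (Huh-7-derived, genotype 1b subgenomic replicon with luciferase reporter) seeded at 5 × 10^3 per well in DMEM with 10% FBS, 37 °C, 5% CO2; compounds added next day, 48 h exposure; luciferase activity read. EC50 is the concentration reducing replication by 50%. Triplicate, mean of three experiments.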
For orientation: In antiviral work, replicon cells carry a viral genome segment that copies itself.

A short description of data set [3]: Plasma concentration in rat at 30 mg/kg, po after 1 hr. The class given is ADME, organism-based. Further details: dose 30 mg/kg, route oral. A digest of the protocol:
(§1)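 Rats dosed orally at 30 mg/kg; plasma sampled at 1 and 2 h; n = 2 or 3.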

Data set [4] deals with RNA-directed RNA polymerase (Hepacivirus hominis, UniProt O39930). Nature of the data set: Inhibition of HCV 1b BK six His-tagged C-terminal truncated 544 amino acid NS5B RNA dependent RNA polymerase. Further details: species or system Hepatitis C virus subtype 1b. In a few lines:
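HCV genotype 1b (BK) NS5B lacking 47 C-terminal residues, His6-tagged, E. coli-expressed; 7 nM enzyme with 5 µg HCV 3′X RNA template-primer, 50 µM each ATP/GTP/CTP, 2 µM UTP plus [3H]-UTP; pH 7.5 Tris, 5 mM MgCl2. Compounds in DMSO (5% final). 60 min at 25 °C; TCA-precipitable radioactivity read. Triplicate, mean of three experiments.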

The test system of data set [5] is Huh-5-2. Nature of the data set: Viability of Huh5-2 cells by MTT assay. The class given is functional. To be noted: Homo sapiens. (In general: Formazan colour is commonly taken as a measure of viable cells.)
Data set [6] can be described thus: Plasma concentration in rat at 30 mg/kg, po after 2 hrs. It is filed as ADME, organism-based. On the set-up: dose 30 mg/kg, route oral. In a few lines: as §1
The test system of data set [7] is Hepatitis C virus. The experiment in a line: Inhibition of HCV subgenomic RNA replication in Huh5-2 cells at 10 uM after 48 hrs by replicon assay. The class given is functional, Hepacivirus hominis. To be noted: Huh-5-2, 48 h.
Data set [8] in a line: Apparent permeability in Caco-2 cells. The class given is ADME, cell-based. To be noted: human.
Data set [9] in a line: Distribution coefficient, log D at pH 7.2. The class given is physicochemical. To be noted: octanol/water.

Sequence of RNA-directed RNA polymerase (O39930 whole entry, the tested form may be a part): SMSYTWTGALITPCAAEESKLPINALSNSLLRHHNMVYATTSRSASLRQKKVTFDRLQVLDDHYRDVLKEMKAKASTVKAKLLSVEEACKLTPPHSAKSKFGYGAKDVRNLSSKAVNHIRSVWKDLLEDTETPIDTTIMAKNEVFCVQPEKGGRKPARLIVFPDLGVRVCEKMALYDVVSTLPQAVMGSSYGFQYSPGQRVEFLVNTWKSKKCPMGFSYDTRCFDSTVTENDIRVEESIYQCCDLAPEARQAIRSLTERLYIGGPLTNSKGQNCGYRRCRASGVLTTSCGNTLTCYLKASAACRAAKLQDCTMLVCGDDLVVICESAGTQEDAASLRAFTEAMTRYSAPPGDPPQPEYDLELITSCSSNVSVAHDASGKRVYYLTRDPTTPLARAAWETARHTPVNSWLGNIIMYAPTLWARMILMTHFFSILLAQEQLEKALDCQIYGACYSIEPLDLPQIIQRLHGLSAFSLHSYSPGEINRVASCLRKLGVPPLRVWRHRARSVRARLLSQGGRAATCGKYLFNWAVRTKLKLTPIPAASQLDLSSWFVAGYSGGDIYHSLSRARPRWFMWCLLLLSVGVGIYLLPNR

As a reminder, the pEC50 is −log10 of the EC50, conventionally taken in molar units. In general, pIC50 refers to the IC50 on a negative log10 scale, so that one unit is a factor of ten. Usually CC50 stands for the concentration that lowers cell viability or growth by half. Higher therefore signals better tolerance by the cells. Consider `CN(C)C(=O)c1ccc(-c2ccc(Cl)cc2)c(COc2ccc(-c3nc4cc(C(=O)O)ccc4n3C3CCCCC3)c(F)c2)c1`, for which the selectivity ratio in [1] amounted to 163. In data set [2], the pEC50 is 6.80. The same compound came in with a concentration at 1 h in data set [3] of 1600 nM. In addition, the pIC50 in data set [4] was 7.92. For the same compound, the CC50 in [5] was 26000 nM. The concentration at 2 h in data set [6] turned out to be 1800 nM.

Take `CC(C)C(=O)N(C)c1ccc(-c2ccc(Cl)cc2)c(COc2ccc(-c3nc4cc(C(=O)O)ccc4n3C3CCCCC3)c(F)c2)c1`: the selectivity ratio in [1] amounted to 63. Further, the pEC50 in data set [2] was 6.46. This compound also registered a concentration at 1 h in data set [3] of 1900 nM. The same compound showed a pIC50 in data set [4] of 7.49. In data set [5], this compound showed a CC50 of 22000 nM. Also, the concentration at 2 h in data set [6] was 1100 nM.

In the case of `O=C(O)c1ccc2c(c1)nc(-c1ccc(OCc3cc(C(=O)N4CCCCC4)ccc3-c3ccc(Cl)cc3)cc1F)n2C1CCCCC1`, in data set [1], the selectivity ratio is 89. The compound further showed a pEC50 in data set [2] of 6.57. Also, the concentration at 1 h in data set [3] is 2200 nM. The same compound showed a pIC50 in [4] of 7.74. Moreover, the CC50 in [5] amounted to 24000 nM. In [6], this compound came in with a concentration at 2 h of 700 nM.

For orientation: inhibition means the percentage by which the read-out fell short of the control. A low value points to little suppression. Consider `Cc1nc(COc2ccc(-c3nc4cc(C(=O)O)ccc4n3C3CCCCC3)cc2)c(-c2ccc(Cl)cc2)o1`, for which the inhibition at 10 µM in data set [7] was determined as 30%. The compound further showed a pEC50 in data set [2] below 5.00. Besides, the pIC50 in [4] was 6.24. The compound further had a CC50 in data set [5] of 39000 nM.

On to `CNC(=O)c1ccc(-c2ccc(Cl)cc2)c(COc2ccc(-c3nc4cc(C(=O)O)ccc4n3C3CCCCC3)c(F)c2)c1`, for which, in [1], the selectivity ratio was 69. Also, in [2], the pEC50 was 6.44. The concentration at 1 h in data set [3] is 700 nM. Also, in [4], the pIC50 is 7.92. In data set [5], this compound returned a CC50 of 25000 nM. In [6], this compound had a concentration at 2 h of 500 nM.

As to `CC(=O)Nc1ccc(-c2ccc(Cl)cc2)c(COc2ccc(-c3nc4cc(C(=O)O)ccc4n3C3CCCCC3)c(F)c2)c1`, in data set [1], the selectivity ratio stood at 52. The same compound had a pEC50 in data set [2] of 6.34. Also, the concentration at 1 h in data set [3] came to 1000 nM. In addition, the pIC50 in data set [4] is 7.85. Further, in data set [5], the half-maximal cytotoxic concentration (CC50) was 24000 nM. This compound also came in with a concentration at 2 h in data set [6] of 300 nM.

As for `O=C(O)c1ccc2c(c1)nc(-c1ccc(OCc3cc(C(=O)N4CCOCC4)ccc3-c3ccc(Cl)cc3)cc1F)n2C1CCCCC1`, the selectivity ratio in data set [1] is 89. The compound further had a pEC50 in data set [2] of 6.55. This compound also came in with a concentration at 1 h in [3] of 1100 nM. The same compound had a pIC50 in data set [4] of 7.85. This compound also yielded a CC50 in data set [5] of 25000 nM. The compound further gave a concentration at 2 h in data set [6] of 500 nM.

Turning to `CC(=O)N(c1ccc(-c2ccc(Cl)cc2)c(COc2ccc(-c3nc4cc(C(=O)O)ccc4n3C3CCCCC3)c(F)c2)c1)C(C)C`, in data set [1], the selectivity ratio is 125. In addition, in data set [2], the pEC50 was 6.80. Further, the concentration at 1 h in [3] worked out at 1100 nM. In addition, the pIC50 in data set [4] was 7.68. Half-maximal cytotoxicity in [5] (CC50) was put at 20000 nM. Further, the concentration at 2 h in data set [6] came to 700 nM.

Turning to `CCCNC(=O)c1ccc(-c2ccc(Cl)cc2)c(COc2ccc(-c3nc4cc(C(=O)O)ccc4n3C3CCCCC3)c(F)c2)c1`, the selectivity ratio in [1] was determined as 63. Besides, the pEC50 in data set [2] is 6.42. The concentration at 1 h in data set [3] amounted to 1300 nM. In data set [4], this compound gave a pIC50 of 7.68. In [5], the CC50 is 24000 nM. In [6], the concentration at 2 h came out at 600 nM.

For the compound `CCN(C(C)=O)c1ccc(-c2ccc(Cl)cc2)c(COc2ccc(-c3nc4cc(C(=O)O)ccc4n3C3CCCCC3)c(F)c2)c1`, the selectivity ratio in data set [1] worked out at 179. The pEC50 in data set [2] was 6.85. This compound came in with a concentration at 1 h in data set [3] of 1500 nM. Besides, the pIC50 in [4] is 7.72. Half-maximal cytotoxicity in data set [5] (CC50) was put at 25000 nM. In addition, the concentration at 2 h in [6] was found to be 800 nM.

Usually Papp stands for a coefficient for how fast a substance crosses the barrier. One may read the logD as lipophilicity at a set pH, counting ionised and neutral species. A low value points to a more hydrophilic compound. In [2], `O=C(O)c1ccc(-c2ccc(Cl)cc2COc2ccc(-c3nc4cc(C(=O)O)ccc4n3C3CCCCC3)cc2)cc1` showed a pEC50 below 5.00. Further, the Papp in [8] was 23.4 ×10⁻⁶ cm/s. Further, the logD in data set [9] worked out at 3.26. The same compound showed a pIC50 in data set [4] of 7.24. This compound yielded a CC50 in [5] above 50000 nM.
